Measured values from ChEMBL document CHEMBL2010787, “Design and synthesis of novel 5-phenyl-N-piperidine ethanone containing 4,5-dihydropyrazole derivatives as potential antitumor agents” (Eur J Med Chem, 2012).

Experiments:
[1] = test system: MGC-803; test: Cytotoxicity against human MGC803 cells after 48 hrs by MTT assay; assay type: functional, cell-based; conditions: MGC-803, 48 h
Method in brief: (§1)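 Log-phase tumor cells grown in RPMI 1640 with 10% FBS, diluted to 3 × 10⁴ cells/mL, and seeded in 96-well plates. Plates were held 24 h at 37 °C in 5% CO₂, then compounds were added at preset concentrations (6 wells each), with 5-fluorouracil as positive reference. After 48 h exposure, MTT in PBS (2.5 mg/mL) was added for 4 h. Formazan was dissolved in DMSO and read at 570 nm. IC50 is the concentration giving 50% survival; results are the mean of three experiments in triplicate.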

[2] = test system: Bcap37; test: Cytotoxicity against human Bcap37 cells after 48 hrs by MTT assay; assay type: functional, cell-based; conditions: Bcap37, 48 h; method in brief: as §1
[3] = test system: SGC-7901; test: Cytotoxicity against human SGC7901 cells after 48 hrs by MTT assay; assay type: functional, cell-based; conditions: SGC-7901, 48 h; method in brief: as §1
[4] = target: Telomerase reverse transcriptase (Homo sapiens, UniProt O14746); test: Inhibition of telomerase activity in human MGC803 cells after 24 hrs by TRAP-PCR-ELISA assay
Telomerase reverse transcriptase, sequence (O14746 whole entry): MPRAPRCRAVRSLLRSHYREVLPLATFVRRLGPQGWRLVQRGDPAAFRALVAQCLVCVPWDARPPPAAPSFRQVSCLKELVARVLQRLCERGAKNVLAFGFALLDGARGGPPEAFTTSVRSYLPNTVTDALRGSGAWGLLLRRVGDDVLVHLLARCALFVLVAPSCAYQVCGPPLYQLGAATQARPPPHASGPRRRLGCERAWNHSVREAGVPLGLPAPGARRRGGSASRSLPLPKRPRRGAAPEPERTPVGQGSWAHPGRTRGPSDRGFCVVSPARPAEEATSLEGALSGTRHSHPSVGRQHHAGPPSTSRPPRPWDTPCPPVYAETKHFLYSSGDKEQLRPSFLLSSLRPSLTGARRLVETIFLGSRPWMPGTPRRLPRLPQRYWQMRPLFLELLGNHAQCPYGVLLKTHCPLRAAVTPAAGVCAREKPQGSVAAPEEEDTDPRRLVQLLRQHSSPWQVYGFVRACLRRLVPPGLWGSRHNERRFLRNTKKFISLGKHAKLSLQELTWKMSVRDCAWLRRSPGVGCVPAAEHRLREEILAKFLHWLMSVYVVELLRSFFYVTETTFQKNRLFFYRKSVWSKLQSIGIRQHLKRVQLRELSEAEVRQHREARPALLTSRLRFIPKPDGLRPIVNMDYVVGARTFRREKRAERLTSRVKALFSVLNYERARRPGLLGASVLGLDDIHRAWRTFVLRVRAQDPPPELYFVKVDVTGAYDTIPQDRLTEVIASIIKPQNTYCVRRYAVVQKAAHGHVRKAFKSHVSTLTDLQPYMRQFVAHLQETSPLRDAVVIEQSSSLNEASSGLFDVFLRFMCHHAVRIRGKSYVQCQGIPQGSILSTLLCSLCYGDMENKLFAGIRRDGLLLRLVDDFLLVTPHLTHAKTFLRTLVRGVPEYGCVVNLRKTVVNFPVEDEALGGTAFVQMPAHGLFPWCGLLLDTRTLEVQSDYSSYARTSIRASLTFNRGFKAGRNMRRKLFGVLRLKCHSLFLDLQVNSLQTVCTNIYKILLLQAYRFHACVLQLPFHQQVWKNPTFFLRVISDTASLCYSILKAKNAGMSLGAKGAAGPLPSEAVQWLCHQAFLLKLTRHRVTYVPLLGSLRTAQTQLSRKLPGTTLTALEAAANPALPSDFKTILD

Structure (SMILES) | IC50 [1] | IC50 [2] | IC50 [3] | IC50 [4]
CC1=NN(C(=O)CN2CCC(C)CC2)C(c2ccccc2O)C1 (stereo not given) | 3.55 µM | 6.81 µM | 4.6 µM | 5.99 µM
CC1CCN(CC(=O)N2N=C(c3cc4ccccc4oc3=O)CC2c2ccccc2)CC1 (stereo not given) | 3.01 µM | 6.57 µM | 4.7 µM | 2 µM
O=c1[nH]cc(F)c(=O)[nH]1 [FLUOROURACIL] | 3.42 µM | 5.33 µM | 7.11 µM | –
CCC1CCCCN1CC(=O)N1N=C(c2cc3ccccc3oc2=O)CC1c1ccccc1 (stereo not given) | 8.71 µM | 7.3 µM | 6 µM | –
CC1=NN(C(=O)CN2CCCCC2C)C(c2ccccc2O)C1 (stereo not given) | 11.7 µM | 16.3 µM | 11.2 µM | –
CC1=NN(C(=O)CN2CCCCC2[N+](=O)[O-])C(c2ccccc2O)C1 (stereo not given) | 28.3 µM | 32.3 µM | 30.7 µM | 42.1 µM
CCC1CCCCN1CC(=O)N1N=C(C)CC1c1ccccc1O (stereo not given) | 15.7 µM | 10.7 µM | 12.9 µM | –
CC[n+]1c(-c2ccccc2)c2cc(N)ccc2c2ccc(N)cc21 [HOMIDIUM BROMIDE] | – | – | – | 2.47 µM
CC1=NN(C(=O)CN2CCCCC2C(N)=O)C(c2ccccc2O)C1 (stereo not given) | 38.8 µM | 41.1 µM | 39.2 µM | –
CC1=NN(C(=O)CN2CCC(O)CC2)C(c2ccccc2O)C1 (stereo not given) | 4.12 µM | 18.7 µM | 5.71 µM | 9.11 µM
CC1=NN(C(=O)CN2CCC(C(F)(F)F)CC2)C(c2ccccc2O)C1 (stereo not given) | 2.64 µM | 8.55 µM | 3.22 µM | 8.81 µM
O=C(CN1CCC(Br)CC1)N1N=C(c2cc3ccccc3oc2=O)CC1c1ccccc1 (stereo not given) | 7.01 µM | 8.76 µM | 10.3 µM | 4.11 µM
